Laboratory results published in ChEMBL document CHEMBL3272220, “Central nervous system active 5-oxo-1,4,5,6,7,8-hexahydrocinnolines” (J Med Chem, 1976).
The source made the active and inactive calls. The rule behind the calls is not given here.

Assays:
Mus musculus [1] = test: Central nervous system depressant activity in CF albino mouse assessed as inhibition of spontaneous motor activity at 500 mg/kg, po measured within 15 mins relative to control; type: functional; settings: for inhibition in vivo at 500 mg/kg: 0.25 h
In short: (§1)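 Male CF mice got 500 mg/kg orally as a 0.2% agar suspension. Scoring was at peak drug effect on a 0-4+ scale. Scores were judged together from percentage inhibition of spontaneous motor activity, a ptotic index based on percentage eye closure, and the degree of sedation.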

Mus musculus [2] = test: Anticonvulsant activity in po dosed CF albino mouse assessed as protection against electroshock-induced seizure; type: functional
In short: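 Male CF mice were dosed orally, with the vehicle for po dosing being a 0.2% agar suspension. Protection against electroshock-induced seizures was examined at 500 mg/kg po. Activity is reported as ED50 in mg/kg po.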

Mus musculus [3] = test: Antidepressant activity in CF albino mouse assessed as potentiation of dopa-induced response at 25 mg/kg, po relative to control; type: functional
In short: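 Male CF mice received 25 mg/kg orally in 0.2% agar suspension. The read-out was potentiation of the Dopa response. Results were graded on a plus-scale.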

Mus musculus [4] = test: Antidepressant activity in CF albino mouse assessed as inhibition of reserpine-induced hypothermia at 25 mg/kg, po relative to control; type: functional
In short: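 Oral dosing was 25 mg/kg in 0.2% agar suspension to male CF mice. Antagonism of reserpine-induced hypothermia was measured and graded on a plus-scale.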

Mus musculus [5] = test: Central nervous system depressant activity in CF albino mouse assessed as eye closure rate at 500 mg/kg, po relative to control; type: functional; in short: as §1
Mus musculus [6] = test: Central nervous system depressant activity in CF albino mouse assessed as induction of sedation without arousability at 500 mg/kg, po; type: functional, organism-based; design: dose 500 mg/kg; in short: as §1
Mus musculus [7] = test: Toxicity in CF albino mouse assessed as tremor at 500 mg/kg, po; type: organism-based; design: dose 500 mg/kg, route oral; settings: in vivo
Mus musculus [8] = test: Toxicity in CF albino mouse assessed as mild convulsion at 500 mg/kg, po; type: organism-based; design: dose 500 mg/kg, route oral; settings: in vivo
Mus musculus [9] = test: Central nervous system depressant activity in po dosed CF albino mouse assessed as induction of sedation; type: functional, organism-based
Mus musculus [10] = test: Central nervous system depressant activity in CF albino mouse assessed as induction of sedation at 500 mg/kg, po; type: functional, organism-based; design: dose 500 mg/kg; in short: as §1
Mus musculus [11] = test: Central nervous system depressant activity in CF albino mouse assessed as induction of sedation at 25 mg/kg, po; type: functional, organism-based; design: dose 25 mg/kg
Mus musculus [12] = test: Toxicity in CF albino mouse at 500 mg/kg, po; type: organism-based; design: dose 500 mg/kg, route oral; settings: in vivo
Mus musculus [13] = test: Central nervous system depressant activity in CF albino mouse assessed as induction of sedation with arousability at 500 mg/kg, po; type: functional, organism-based; design: dose 500 mg/kg; in short: as §1

CC1(C)CC(=O)C2=C(C1)N(CCN1CCNCC1)N=C(c1ccc(F)cc1)C2.Cc1ccc(S(=O)(=O)O)cc1.O
inhibition (Mus musculus [1]): inactive
ED50 (Mus musculus [2]): inactive
Activity (Mus musculus [3]): 51%
inhibition in vivo at 25 mg/kg (Mus musculus [4]): 26%

CN(C)CCN1N=C(c2ccccc2)CC2=C1CC(C)(C)CC2=O.[O-][Cl+3]([O-])([O-])O
inhibition in vivo at 500 mg/kg (Mus musculus [1]): 51%
Activity (Mus musculus [5]): 75%
Activity (Mus musculus [6]): inactive
Activity (Mus musculus [7]): Toxic
Activity (Mus musculus [8]): Toxic
ED50 (Mus musculus [2]): 500 mg/kg
Activity (Mus musculus [3]): 51%
inhibition in vivo at 25 mg/kg (Mus musculus [4]): 26%
Activity (Mus musculus [9]): Dose-dependent effect

CCN(CC)CCN1N=C(c2ccc(OC)cc2)CC2=C1CC(C)(C)CC2=O.[O-][Cl+3]([O-])([O-])O
inhibition in vivo at 500 mg/kg (Mus musculus [1]): 1%
Activity (Mus musculus [5]): 25%
ED50 (Mus musculus [2]): 300 mg/kg
Activity (Mus musculus [3]): 26%
inhibition in vivo at 25 mg/kg (Mus musculus [4]): 0%
Activity (Mus musculus [10]): inactive

CN1N=C(c2ccccc2)CC2=C1CC(C)(C)CC2=O
inhibition (Mus musculus [1]): inactive
ED50 (Mus musculus [2]): inactive
Activity (Mus musculus [3]): 26%
inhibition in vivo at 25 mg/kg (Mus musculus [4]): 51%

CN(C)CCN/N=C1/CC(C)(C)CC2=C1CC(c1ccccc1)=NN2CCN(C)C
inhibition (Mus musculus [1]): inactive
ED50 (Mus musculus [2]): inactive

CC1(C)CC(=O)C2=C(C1)N(CCO)N=C(c1ccccc1)C2.Cc1ccc(S(=O)(=O)O)cc1
inhibition in vivo at 500 mg/kg (Mus musculus [1]): 1%
Activity (Mus musculus [5]): 25%
ED50 (Mus musculus [2]): inactive
Activity (Mus musculus [3]): 51%
inhibition in vivo at 25 mg/kg (Mus musculus [4]): 26%
Activity (Mus musculus [10]): inactive

CC1(C)CC(=O)C2=C(C1)NN=C(c1ccccc1)C2
inhibition (Mus musculus [1]): inactive
ED50 (Mus musculus [2]): inactive
Activity (Mus musculus [3]): 26%
inhibition in vivo at 25 mg/kg (Mus musculus [4]): 26%

CCN(CC)CCN1N=C(c2ccccc2)CC2=C1CC(C)(C)CC2=O.[O-][Cl+3]([O-])([O-])O
inhibition in vivo at 500 mg/kg (Mus musculus [1]): 26%
Activity (Mus musculus [5]): 50%
Activity (Mus musculus [7]): Toxic
Activity (Mus musculus [8]): Toxic
ED50 (Mus musculus [2]): 225 mg/kg
Activity (Mus musculus [3]): 51%
inhibition in vivo at 25 mg/kg (Mus musculus [4]): 26%
Activity (Mus musculus [10]): Active

CC1=NNC2=C(C1)C(=O)CC(C)(C)C2
inhibition (Mus musculus [1]): inactive
ED50 (Mus musculus [2]): inactive
Activity (Mus musculus [3]): 51%
inhibition in vivo at 25 mg/kg (Mus musculus [4]): 0%

CCN(CC)CCN1N=C(c2cc(OC)c(OC)c(OC)c2)CC2=C1CC(C)(C)CC2=O.[O-][Cl+3]([O-])([O-])O
inhibition (Mus musculus [1]): inactive
ED50 (Mus musculus [2]): inactive
Activity (Mus musculus [3]): 26%
inhibition in vivo at 25 mg/kg (Mus musculus [4]): 51%

CN(C)CCN1N=C(c2ccc(F)cc2)CC2=C1CC(C)(C)CC2=O.O.O=C(O)C(=O)O
inhibition (Mus musculus [1]): inactive
Activity (Mus musculus [7]): Toxic
Activity (Mus musculus [8]): Toxic
ED50 (Mus musculus [2]): inactive
Activity (Mus musculus [3]): 26%
inhibition in vivo at 25 mg/kg (Mus musculus [4]): 26%

CCN(CC)CCN1N=C(c2ccc(Br)cc2)CC2=C1CC(C)(C)CC2=O
inhibition in vivo at 500 mg/kg (Mus musculus [1]): 26%
Activity (Mus musculus [5]): 50%
Activity (Mus musculus [7]): Toxic
Activity (Mus musculus [8]): Toxic
ED50 (Mus musculus [2]): 100 mg/kg
Activity (Mus musculus [3]): 26%
inhibition in vivo at 25 mg/kg (Mus musculus [4]): 26%
Activity (Mus musculus [10]): Active

CN(C)CCCN1N=C(c2ccccc2)CC2=C1CC(C)(C)CC2=O.O.[O-][Cl+3]([O-])([O-])O
inhibition in vivo at 500 mg/kg (Mus musculus [1]): 1%
Activity (Mus musculus [5]): 25%
ED50 (Mus musculus [2]): 500 mg/kg
Activity (Mus musculus [3]): 51%
inhibition in vivo at 25 mg/kg (Mus musculus [4]): 26%
Activity (Mus musculus [10]): inactive

CC1(C)CC(=O)c2cc(-c3ccccc3)nnc2C1
inhibition in vivo at 500 mg/kg (Mus musculus [1]): 1%
Activity (Mus musculus [5]): 25%
Activity (Mus musculus [7]): Toxic
Activity (Mus musculus [8]): Toxic
ED50 (Mus musculus [2]): 500 mg/kg
Activity (Mus musculus [3]): 26%
inhibition in vivo at 25 mg/kg (Mus musculus [4]): 26%
Activity (Mus musculus [10]): inactive

CCN(CC)CCN1N=C(c2ccc(F)cc2)CC2=C1CC(C)(C)CC2=O
inhibition in vivo at 500 mg/kg (Mus musculus [1]): 51%
Activity (Mus musculus [5]): 75%
Activity (Mus musculus [6]): inactive
Activity (Mus musculus [11]): Active
Activity (Mus musculus [7]): Toxic
Activity (Mus musculus [8]): Toxic
ED50 (Mus musculus [2]): 150 mg/kg
Activity (Mus musculus [3]): 51%
inhibition in vivo at 25 mg/kg (Mus musculus [4]): 26%

CC1(C)CC(=O)C2=C(C1)N(c1ccccc1)N=C(c1ccccc1)C2
inhibition (Mus musculus [1]): inactive
ED50 (Mus musculus [2]): inactive
Activity (Mus musculus [3]): 0%
inhibition in vivo at 25 mg/kg (Mus musculus [4]): 26%

CC1(C)CC(=O)C2=C(C1)N(CCN1CCNCC1)N=C(c1ccc(Br)cc1)C2.Cl.O
inhibition in vivo at 500 mg/kg (Mus musculus [1]): 26%
Activity (Mus musculus [5]): 50%
ED50 (Mus musculus [2]): inactive
Activity (Mus musculus [3]): 0%
inhibition in vivo at 25 mg/kg (Mus musculus [4]): 26%
Activity (Mus musculus [10]): Active

CCN(CC)CCN1N=C(c2ccccc2)CC2=C1CCCC2=O.[O-][Cl+3]([O-])([O-])O
inhibition (Mus musculus [1]): inactive
ED50 (Mus musculus [2]): 200 mg/kg
Activity (Mus musculus [3]): 51%
inhibition in vivo at 25 mg/kg (Mus musculus [4]): 26%
Activity (Mus musculus [12]): Toxic

CC1(C)CC(=O)C2=C(C1)N(C(N)=O)N=C(c1ccccc1)C2
inhibition (Mus musculus [1]): inactive
ED50 (Mus musculus [2]): inactive
Activity (Mus musculus [3]): 51%
inhibition in vivo at 25 mg/kg (Mus musculus [4]): 26%

CN(C)CCN1N=C(c2ccc(Br)cc2)CC2=C1CC(C)(C)CC2=O.[O-][Cl+3]([O-])([O-])O
inhibition in vivo at 500 mg/kg (Mus musculus [1]): 51%
Activity (Mus musculus [5]): 75%
Activity (Mus musculus [13]): Active
ED50 (Mus musculus [2]): 100 mg/kg
Activity (Mus musculus [3]): 51%
inhibition (Mus musculus [4]): inactive

CC1(C)CC(=O)C(CC(=O)c2ccccc2)=C(NNC(=O)c2ccncc2)C1
inhibition in vivo at 500 mg/kg (Mus musculus [1]): 1%
Activity (Mus musculus [5]): 25%
ED50 (Mus musculus [2]): inactive
Activity (Mus musculus [3]): 51%
inhibition in vivo at 25 mg/kg (Mus musculus [4]): 51%
Activity (Mus musculus [10]): inactive

CC1(C)CC(=O)C(CC(=O)c2ccccc2)=C(NNC(=N)N)C1
inhibition in vivo at 500 mg/kg (Mus musculus [1]): 1%
Activity (Mus musculus [5]): 25%
ED50 (Mus musculus [2]): inactive
Activity (Mus musculus [3]): 51%
inhibition in vivo at 25 mg/kg (Mus musculus [4]): 76%
Activity (Mus musculus [10]): inactive

CCOC(=O)NNC1=C(CC(=O)c2ccccc2)C(=O)CC(C)(C)C1
inhibition in vivo at 500 mg/kg (Mus musculus [1]): 1%
Activity (Mus musculus [5]): 25%
ED50 (Mus musculus [2]): inactive
Activity (Mus musculus [3]): 26%
inhibition in vivo at 25 mg/kg (Mus musculus [4]): 51%
Activity (Mus musculus [10]): inactive

CC1(C)CC(=O)C(CC(=O)c2ccccc2)=C(NNc2ccncc2)C1
inhibition in vivo at 500 mg/kg (Mus musculus [1]): 1%
Activity (Mus musculus [5]): 25%
ED50 (Mus musculus [2]): inactive
Activity (Mus musculus [3]): 51%
inhibition in vivo at 25 mg/kg (Mus musculus [4]): 76%
Activity (Mus musculus [10]): inactive

CCN(CC)CCN1N=C(c2ccccc2)C(C)C2=C1CC(C)(C)CC2=O.[O-][Cl+3]([O-])([O-])O (centres undefined)
inhibition in vivo at 500 mg/kg (Mus musculus [1]): 1%
Activity (Mus musculus [5]): 25%
Activity (Mus musculus [7]): Toxic
Activity (Mus musculus [8]): Toxic
ED50 (Mus musculus [2]): 400 mg/kg
Activity (Mus musculus [3]): 26%
inhibition in vivo at 25 mg/kg (Mus musculus [4]): 0%
Activity (Mus musculus [10]): inactive

CCN(CC)CCn1nc(C)c(=O)c2c1CC(C)(C)CC2=O
inhibition (Mus musculus [1]): inactive
ED50 (Mus musculus [2]): inactive
Activity (Mus musculus [3]): 26%
inhibition in vivo at 25 mg/kg (Mus musculus [4]): 51%
